Source: article PMC8970626 (Biochemistry, 2022)
Residue numbers refer to the chain shown, from its start. Names may count otherwise. “And” between values parts separate entries of the source, which are not always exact repeats. Equal entries are not always repeated.

Assays:
human CYP24A1 (hCYP24A1) = biological target: T1, human CYP24A1 (hCYP24A1) (Homo sapiens, UniProt Q07973); experiment: Spectral ligand binding assay with hCYP24A1; conditions: for spectral response on titration (type-I, high-spin transition): hCYP24A1 without hAdx
T1 sequence (Q07973 36-514): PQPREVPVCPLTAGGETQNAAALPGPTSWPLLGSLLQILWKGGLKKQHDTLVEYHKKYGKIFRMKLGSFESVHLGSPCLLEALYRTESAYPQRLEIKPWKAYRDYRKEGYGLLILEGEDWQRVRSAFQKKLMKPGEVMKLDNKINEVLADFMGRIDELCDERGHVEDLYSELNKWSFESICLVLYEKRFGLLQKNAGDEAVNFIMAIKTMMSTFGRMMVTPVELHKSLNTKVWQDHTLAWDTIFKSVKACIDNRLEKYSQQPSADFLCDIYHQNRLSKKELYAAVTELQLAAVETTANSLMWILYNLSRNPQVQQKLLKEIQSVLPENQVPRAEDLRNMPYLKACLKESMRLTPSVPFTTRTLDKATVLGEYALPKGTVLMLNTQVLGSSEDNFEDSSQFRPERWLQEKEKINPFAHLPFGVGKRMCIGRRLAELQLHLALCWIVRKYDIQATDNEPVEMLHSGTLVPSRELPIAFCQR

rat CYP24A1 = conditions: cited from earlier work
rat CYP24A1 (rCYP24A1) = biological target: T2, rat CYP24A1 (rCYP24A1) (Rattus norvegicus, UniProt Q09128); experiment: Spectral ligand binding assay with rCYP24A1; conditions: rCYP24A1, no Adx
T2 sequence (Q09128 36-514): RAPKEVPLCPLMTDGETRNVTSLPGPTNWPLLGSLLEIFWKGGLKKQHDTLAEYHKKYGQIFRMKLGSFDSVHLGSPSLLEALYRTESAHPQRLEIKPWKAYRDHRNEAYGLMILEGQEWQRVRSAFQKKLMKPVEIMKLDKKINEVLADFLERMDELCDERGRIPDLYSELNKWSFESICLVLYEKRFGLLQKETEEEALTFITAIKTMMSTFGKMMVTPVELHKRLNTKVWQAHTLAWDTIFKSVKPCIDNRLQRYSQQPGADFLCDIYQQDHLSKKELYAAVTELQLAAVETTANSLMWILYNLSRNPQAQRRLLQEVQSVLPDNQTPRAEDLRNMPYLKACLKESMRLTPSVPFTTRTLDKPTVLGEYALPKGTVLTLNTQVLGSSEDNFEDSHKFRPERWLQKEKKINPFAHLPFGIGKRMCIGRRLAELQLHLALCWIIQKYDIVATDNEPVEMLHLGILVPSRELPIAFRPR
How it was run: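 UV-visible difference-spectra titration at ambient temperature with enzyme at 1 μM in 10 mM potassium phosphate. Ligand added from DMSO stock, solvent ≤2%, with 8 min incubation per point before each wavelength scan. Where Adx was present, 10 μM hAdx (WT or L80V) was baselined in the cuvette before enzyme and ligand.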

hCYP24A1 = biological target: T3, hCYP24A1 (Homo sapiens, UniProt Q07973); experiment: Reconstituted hCYP24A1 functional assay; assay type: biochemical; conditions: D72N_D76N hAdx double mutant; substrate 5 μM
T3 sequence (Q07973 36-514): T1 sequence (Q07973 36-514)
T3 sequence (P10109 61-184 D132N/D136N partner): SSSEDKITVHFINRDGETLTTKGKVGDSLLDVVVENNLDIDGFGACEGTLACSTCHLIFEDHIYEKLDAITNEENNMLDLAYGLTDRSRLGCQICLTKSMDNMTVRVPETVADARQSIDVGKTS

[1] = biological target: T4, human cytochrome P450 24A1 (hCYP24A1), cleaved and separated from the hAdx_hCYP24A1 fusion (human, UniProt Q07973 36-514); experiment: cross-linking
T4 sequence (looked up): T1 sequence (Q07973 36-514)

Q: Which results are given for C=C1/C(=C\C=C2/CCC[C@]3(C)[C@@H]([C@H](C)CCCC(C)C)CC[C@@H]23)C[C@@H](O)C[C@@H]1O [1α(OH)D]?
A: Kd (human CYP24A1 (hCYP24A1); +hAdx (WT, 10-fold, 10 μM)): 700 ± 50 nM; ΔAmax (human CYP24A1 (hCYP24A1); +hAdx (WT, 10-fold, 10 μM)): 0.055 ± 0.004 AU; Kd (human CYP24A1 (hCYP24A1); hCYP24A1 1 μM, no hAdx): 400 ± 100 nM; ΔAmax (human CYP24A1 (hCYP24A1); hCYP24A1 1 μM, no hAdx): 0.04 ± 0.008 AU; spectral response on titration (type-I, high-spin transition) (human CYP24A1 (hCYP24A1)): type-I response, albeit with a more noticeable increase in the high-spin transition; substrate quality for rat CYP24A1 (rat CYP24A1): poor substrate

Q: For C=C1/C(=C/C=C2\CCC[C@@]3(C)C2CC[C@@H]3C(C)CCC(O)C(C)(C)O)C[C@@H](O)C[C@@H]1O (stereo partly drawn) [1α,24,25(OH)3D], which Kd (human CYP24A1 (hCYP24A1); +hAdx (WT, 10-fold, 10 μM)) is on record?
A: 4000 ± 40 nM

Q: What about the ΔAmax (human CYP24A1 (hCYP24A1); +hAdx (WT, 10-fold, 10 μM)) of the same molecule?
A: 0.04 ± 0.003 AU

Q: What about the “spectral response on titration (type-I, high-spin transition)” value (“spectral response on titration” for short) (human CYP24A1 (hCYP24A1)) of the same molecule?
A: only a minimal type-I response

Q: With C=C1CC[C@H](O)C/C1=C/C=C1\CCC[C@]2(C)[C@@H]([C@H](C)CCCC(C)(C)O)CC[C@@H]12 [25(OH)D] as the molecule, how does the “spectral response on titration” value (human CYP24A1 (hCYP24A1)) read?
A: no measureable high-spin form is detected

Q: And the “binding affinity relative to other substrates” value (human CYP24A1 (hCYP24A1); interaction could not be saturated)?
A: likely binds with a weaker affinity than the other substrates tested

Q: With C=C1/C(=C\C=C2/CCC[C@]3(C)[C@@H]([C@H](C)CCCC(C)(C)O)CC[C@@H]23)C[C@@H](O)C[C@@H]1O [1α,25(OH)2D] as the molecule, how does the ΔAmax (human CYP24A1 (hCYP24A1); 10-fold excess of D72N_D76N hAdx) read?
A: 0.02 ± 0.002 AU

Q: And the ΔAmax (human CYP24A1 (hCYP24A1); 10-fold excess of L80I hAdx)?
A: 0.04 ± 0.003 AU

Q: What about the ΔAmax (human CYP24A1 (hCYP24A1); 10-fold excess of L80Q hAdx) of the same molecule?
A: 0.02 ± 0.001 AU

Q: What about the ΔAmax (human CYP24A1 (hCYP24A1); 10-fold excess of L80V hAdx) of the same molecule?
A: 0.04 ± 0.003 AU

Q: What about the ΔAmax (human CYP24A1 (hCYP24A1); +hAdx (WT, 10-fold, 10 μM)) of the same molecule?
A: 0.03 ± 0.004 AU

Q: And the ΔAmax (human CYP24A1 (hCYP24A1); hCYP24A1 1 μM, no hAdx)?
A: 0.03 ± 0.004 AU and 0.03 ± 0.005 AU

Q: And the “spectral response on titration” value (human CYP24A1 (hCYP24A1))?
A: type-I transition of the Soret band

Q: And the ΔAmax (rat CYP24A1 (rCYP24A1))?
A: 0.05 ± 0.004 AU

Q: What about the substrate remaining (hCYP24A1) of the same molecule?
A: approximately 60%

B1: human adrenodoxin (hAdx), unfused, wild type (natural protein)
chain: T3 sequence (P10109 61-184 D132N/D136N partner) with N72D, N76D
Q: Does B1 bind [1]?
A: binds

B2: human adrenodoxin mutant L80I (natural protein)
chain: T3 sequence (P10109 61-184 D132N/D136N partner) with N72D, N76D, L80I
Q: Does B2 bind [1]?
A: binds

B3: human adrenodoxin mutant L80Q (natural protein)
chain: T3 sequence (P10109 61-184 D132N/D136N partner) with N72D, N76D, L80Q
Q: Does B3 bind [1]?
A: binds

B4: human adrenodoxin mutant L80V (natural protein)
chain: T3 sequence (P10109 61-184 D132N/D136N partner) with N72D, N76D, L80V
Q: Does B4 bind [1]?
A: binds
